Structures are written as SMILES. pIC50, pKi: −log10 of the molar value. Calls of active or inactive are those of the source. The rule behind the calls is not given here.

In one experiment the target is Neuraminidase (Influenza A virus, UniProt B4URF0). In words: Inhibition of influenza A virus neuraminidase.
The target of experiment [1] is Neuraminidase (Influenza A virus (strain A/Brevig Mission/1/1918 H1N1) (Influenza Avirus (strain A/South Carolina/1/1918 H1N1))) (UniProt Q9IGQ6). Briefly: Competitive inhibition of Influenza A virus (A/Brevig Mission/1/1918(H1N1)) recombinant soluble neuraminidase at 0.7 to 3 nM using 2'-4(methylumbelliferyl)-alpha-D-N-acetylneuraminic acid substrate by fluorimetric based Michaelis-Menten equation analysis. In outline:
(§1)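 For kinetics, substrate working solution was serially diluted in assay buffer (50 mM Tris, 5 mM CaCl2, 200 mM NaCl, pH 7.5) containing 4% DMSO. Recombinant soluble neuraminidase reaction progress was followed fluorimetrically (ex 365, em 445 nm) for 10 min at several substrate and inhibitor concentrations to derive Ki.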

The target is the same in experiment [2]. In words: Inhibition of Influenza A virus (A/Brevig Mission/1/1918(H1N1)) recombinant neuraminidase by dose responsive study. In outline:
(§2)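 Recombinant soluble neuraminidase (400 ng/mL final) in 50 mM Tris, 5 mM CaCl2, 200 mM NaCl, pH 7.5, was mixed with a range of inhibitor concentrations and 2'-4-methylumbelliferyl substrate (200 µM final, 1.5% total DMSO). Fluorescence (ex 365 nm, em 445 nm) was followed over 5 min, and IC50 was taken from the full dose–response curve.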

Experiment [3] concerns the target Neuraminidase (Influenza A virus) (UniProt B4URF0). Briefly: Inhibition of NP40-inactivated Influenza A virus (A/Brisbane/59/2007(H1N1)) neuraminidase after 10 mins by dose responsive study. In outline:
(§3)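 Inhibitor dilutions were incubated for 10 min at room temperature with 0.2% NP40-inactivated virus, diluted to match the activity of 1000 ng/mL recombinant enzyme stock. The 4-methylumbelliferyl sialic acid substrate was then added in Tris/CaCl2/NaCl buffer, pH 7.5. Neuraminidase activity was read fluorimetrically (ex 365, em 445 nm), and IC50 was taken from the dose–response curve.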

Experiment [4] concerns the target Neuraminidase (Influenza A virus (strain A/Brevig Mission/1/1918 H1N1) (Influenza Avirus (strain A/South Carolina/1/1918 H1N1)), UniProt Q9IGQ6). In words: Inhibition of Influenza A virus (A/Brevig Mission/1/1918(H1N1)) recombinant soluble neuraminidase using 2'-4(methylumbelliferyl)-alpha-D-N-acetylneuraminic acid substrate by fluorimetric assay. The gist of the method: as §2

For experiment [5], the system named is Influenza A virus. Briefly: Antiviral activity against NP40-inactivated Influenza A virus (A/Brisbane/59/2007(H1N1)) preincubated with virus for 10 mins by viral hemagglutinination titter assay. It counts as functional, organism-based. The gist of the method: as §3
In experiment [6] the target is Neuraminidase (Influenza A virus (strain A/Brevig Mission/1/1918 H1N1) (Influenza Avirus (strain A/South Carolina/1/1918 H1N1))) (UniProt Q9IGQ6). In words: Competitive inhibition of Influenza A virus (A/Brevig Mission/1/1918(H1N1)) recombinant soluble neuraminidase at 0.7 to 3 nM using 2'-4(methylumbelliferyl)-alpha-D-N-acetylneuraminic acid substrate by fluorimetric based Lineweaver-Burk plot analysis. The gist of the method: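 Recombinant soluble neuraminidase (1000 ng/mL stock, 400 ng/mL in well) in 50 mM Tris pH 7.5, 200 mM NaCl, 5 mM CaCl2. The 4-methylumbelliferyl sialic acid substrate working solution was serially diluted in buffer with 4% DMSO. Reaction progress was read by fluorescence (ex 365, em 445 nm) over 10 min across several substrate and inhibitor concentrations. Substrate-only controls were run.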
Neuraminidase (Influenza A virus (strain A/Brevig Mission/1/1918 H1N1) (Influenza Avirus (strain A/South Carolina/1/1918 H1N1))), sequence (Q9IGQ6 whole entry): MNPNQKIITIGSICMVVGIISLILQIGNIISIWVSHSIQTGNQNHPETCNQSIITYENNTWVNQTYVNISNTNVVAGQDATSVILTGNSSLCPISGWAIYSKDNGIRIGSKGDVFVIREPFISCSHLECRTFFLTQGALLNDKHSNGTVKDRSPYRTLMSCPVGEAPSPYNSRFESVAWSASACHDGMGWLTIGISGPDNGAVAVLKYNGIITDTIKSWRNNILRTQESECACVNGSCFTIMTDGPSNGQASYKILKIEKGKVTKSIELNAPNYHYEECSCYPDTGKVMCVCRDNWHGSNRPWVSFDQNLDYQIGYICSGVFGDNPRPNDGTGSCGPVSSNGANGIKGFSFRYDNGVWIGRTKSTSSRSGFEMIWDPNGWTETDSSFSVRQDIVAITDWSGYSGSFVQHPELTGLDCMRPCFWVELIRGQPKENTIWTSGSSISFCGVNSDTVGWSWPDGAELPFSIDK

For experiment [7], the system named is Influenza A virus. In words: Antiviral activity against NP40-inactivated Influenza A virus (A/Brisbane/59/2007(H1N1)) preincubated with virus for 2 hrs by viral hemagglutinination titter assay. It counts as functional, organism-based. In outline:
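The virus assay used 0.2% NP40-inactivated virus, diluted to match the activity of 1000 ng/mL recombinant enzyme stock, with inhibitor preincubation lengthened to 2 h at room temperature before the 4-methylumbelliferyl substrate was added. Reaction was in pH 7.5 Tris/CaCl2/NaCl buffer, with fluorescence read at ex 365/em 445 nm. IC50 came from dose–response.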

The target of experiment [8] is Neuraminidase (Influenza A virus (strain A/Brevig Mission/1/1918 H1N1) (Influenza Avirus (strain A/South Carolina/1/1918 H1N1))) (UniProt Q9IGQ6). In words: Competitive inhibition of Influenza A virus (A/Brevig Mission/1/1918(H1N1)) recombinant soluble neuraminidase at 3.75 to 15 nM using 2'-4(methylumbelliferyl)-alpha-D-N-acetylneuraminic acid substrate by fluorimetric based Lineweaver-Burk plot analysis. In outline:
as §1

For experiment [9] the target is unchanged. Briefly: Competitive inhibition of Influenza A virus (A/Brevig Mission/1/1918(H1N1)) recombinant soluble neuraminidase at 3.75 to 15 nM using 2'-4(methylumbelliferyl)-alpha-D-N-acetylneuraminic acid substrate by fluorimetric based Michaelis-Menten equation analysis. The gist of the method:
as §1

Neuraminidase (Influenza A virus (strain A/Brevig Mission/1/1918 H1N1) (Influenza Avirus (strain A/South Carolina/1/1918 H1N1)), UniProt Q9IGQ6), sequence (Q9IGQ6 whole entry): as above
Neuraminidase, sequence (B4URF0 whole entry): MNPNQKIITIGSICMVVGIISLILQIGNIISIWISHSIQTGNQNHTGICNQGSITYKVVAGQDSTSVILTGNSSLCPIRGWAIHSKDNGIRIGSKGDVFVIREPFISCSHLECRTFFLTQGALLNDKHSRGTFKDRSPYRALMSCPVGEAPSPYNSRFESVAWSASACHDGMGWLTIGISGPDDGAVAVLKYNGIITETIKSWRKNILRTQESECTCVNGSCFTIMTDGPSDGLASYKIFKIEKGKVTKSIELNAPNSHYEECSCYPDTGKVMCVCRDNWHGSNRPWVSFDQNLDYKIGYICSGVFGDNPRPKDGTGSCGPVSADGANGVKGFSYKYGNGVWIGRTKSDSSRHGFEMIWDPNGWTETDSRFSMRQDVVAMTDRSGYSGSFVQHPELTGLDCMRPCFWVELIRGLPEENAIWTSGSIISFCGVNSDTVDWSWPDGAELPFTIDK
Neuraminidase (Influenza A virus), sequence (B4URF0 as listed by the source): as the sequence (B4URF0 whole entry) above

Turning to `CCOC(=O)C1=C[C@@H](OC(CC)CC)[C@H](NC(C)=O)[C@@H](N)C1` [OSELTAMIVIR], at Neuraminidase, the pIC50 is 9.00.

As to `CCC(CC)[C@H](NC(C)=O)[C@@H]1[C@H](O)[C@@H](C(=O)O)C[C@H]1NC(=N)N` [PERAMIVIR ANHYDROUS], the inhibition entry in experiment [1] and in experiment [6] was “Active” in each case. In addition, the inhibition result in [2] and in experiment [3] was “Dose-dependent effect” throughout. For the same compound, the pIC50 was 8.47 in experiment [4] and 9.07 in the experiment with Influenza A virus [5]. Moreover, the pKi in experiment [4] is 9.08.

Take `CCOC(=O)C1=C[C@@H](OC(CC)CC)[C@H](NC(C)=O)[C@@H](NC(=N)N)C1`: the pIC50 on Neuraminidase is 9.30.

With `N[C@H]1CC[C@@](O)(C(=O)O)C1`, the pIC50 in experiment [4] was 1.43.

`N=C(N)N[C@H]1CC[C@@](O)(C(=O)O)C1`: the pIC50 in [4] is 2.40.

Regarding `CCC(CC)[C@H](NC(C)=O)[C@@H]1[C@H](O)[C@@H](C(=O)O)C[C@H]1N`, the inhibition entry in experiment [2] and in [3] was “Dose-dependent effect” each time. Also, the results for the pIC50 (in the experiment with Influenza A virus [7]; in [4]; in the experiment with Influenza A virus [5]) were 8.66, 7.75 and 8.14, respectively. Also, the pKi in [4] is 8.12. Further, the inhibition entry in [8] and in experiment [9] was “Active” in each case.

Source of the values: ChEMBL document CHEMBL1926680, “The de-guanidinylated derivative of peramivir remains a potent inhibitor of influenza neuraminidase” (Bioorg Med Chem Lett, 2011).
